Results from ChEMBL document CHEMBL3085739, “Design, synthesis, and biological evaluation of 2-oxo-3,4-dihydropyrimido[4,5-d]pyrimidinyl derivatives as new irreversible epidermal growth factor receptor inhibitors with improved pharmacokinetic properties” (J Med Chem, 2013).
pIC50: −log10 of the molar value. Values after ≈ are worked out from the molar mass of the structure shown.

How the values were obtained:
[1] = Clearance in Sprague-Dawley rat at 5 mg/kg, iv by LC/MS analysis; type: ADME, organism-based; set-up: dose 5 mg/kg, route intravenous; conditions: in vivo
Procedure, shortened: (§1)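 Male Sprague-Dawley rats (180−220 g), n = 4 per route, single iv dose 5 mg/kg or oral gavage 25 mg/kg. Vehicle was 2% DMSO, 4% EtOH, 4% castor oil, 90% H2O. Orbital sinus blood was taken from 2 min to 72 h into heparinized tubes. Plasma levels were measured by LC/MS with propranolol internal standard and analysed by pharmacokinetic modelling.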

[2] = Clearance in Sprague-Dawley rat at 25 mg/kg, po by LC/MS analysis; type: ADME, organism-based; set-up: dose 25 mg/kg, route oral; conditions: in vivo; procedure, shortened: as §1
[3] = AUC (0 to infinity) in Sprague-Dawley rat at 5 mg/kg, iv by LC/MS analysis; type: ADME, organism-based; set-up: time infinity, dose 5 mg/kg, route intravenous; conditions: plasma; procedure, shortened: as §1
[4] = molecular target: Epidermal growth factor receptor (Homo sapiens, UniProt P00533, L858R/T790M); assay: Inhibition of EGFR L858R/T790M double mutant (unknown origin) after 1.5 hrs by FRET-based Z'-Lyte assay; type: protein assay
[5] = Cmax in Sprague-Dawley rat at 25 mg/kg, po by LC/MS analysis; type: ADME, organism-based; set-up: dose 25 mg/kg, route oral; conditions: in vivo; procedure, shortened: as §1
[6] = Cmax in Sprague-Dawley rat at 5 mg/kg, iv by LC/MS analysis; type: ADME, organism-based; set-up: dose 5 mg/kg, route intravenous; conditions: in vivo; procedure, shortened: as §1
[7] = AUC (0 to infinity) in Sprague-Dawley rat at 25 mg/kg, po by LC/MS analysis; type: ADME, organism-based; set-up: dose 25 mg/kg, route oral, time infinity; conditions: plasma; procedure, shortened: as §1
[8] = Thermodynamic aqueous solubility of the compound in PBS buffer at pH 6.8 after 24 hrs by HPLC analysis; type: physicochemical; conditions: for solubility thermodynamic at 24 h: PBS buffer, pH 6.8, read-out: Therm_solubility
Procedure, shortened: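 Compound was shaken in aqueous buffer at pH 6.8 for 24 h at ambient temperature; dissolved concentration was measured by HPLC.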

[9] = Oral bioavailability in Sprague-Dawley rat at 25 mg/kg by LC/MS analysis; type: ADME, organism-based; conditions: in vivo; procedure, shortened: as §1
NCI-H1975 = assay: Antiproliferative activity against human NCI-H1975 cells expressing EGFR L858R/T790M double mutant after 72 hrs by MTS assay; type: functional, cell-based; conditions: NCI-H1975, 72 h

Epidermal growth factor receptor, sequence (P00533 25-1210 T790M/L858R limits assumed): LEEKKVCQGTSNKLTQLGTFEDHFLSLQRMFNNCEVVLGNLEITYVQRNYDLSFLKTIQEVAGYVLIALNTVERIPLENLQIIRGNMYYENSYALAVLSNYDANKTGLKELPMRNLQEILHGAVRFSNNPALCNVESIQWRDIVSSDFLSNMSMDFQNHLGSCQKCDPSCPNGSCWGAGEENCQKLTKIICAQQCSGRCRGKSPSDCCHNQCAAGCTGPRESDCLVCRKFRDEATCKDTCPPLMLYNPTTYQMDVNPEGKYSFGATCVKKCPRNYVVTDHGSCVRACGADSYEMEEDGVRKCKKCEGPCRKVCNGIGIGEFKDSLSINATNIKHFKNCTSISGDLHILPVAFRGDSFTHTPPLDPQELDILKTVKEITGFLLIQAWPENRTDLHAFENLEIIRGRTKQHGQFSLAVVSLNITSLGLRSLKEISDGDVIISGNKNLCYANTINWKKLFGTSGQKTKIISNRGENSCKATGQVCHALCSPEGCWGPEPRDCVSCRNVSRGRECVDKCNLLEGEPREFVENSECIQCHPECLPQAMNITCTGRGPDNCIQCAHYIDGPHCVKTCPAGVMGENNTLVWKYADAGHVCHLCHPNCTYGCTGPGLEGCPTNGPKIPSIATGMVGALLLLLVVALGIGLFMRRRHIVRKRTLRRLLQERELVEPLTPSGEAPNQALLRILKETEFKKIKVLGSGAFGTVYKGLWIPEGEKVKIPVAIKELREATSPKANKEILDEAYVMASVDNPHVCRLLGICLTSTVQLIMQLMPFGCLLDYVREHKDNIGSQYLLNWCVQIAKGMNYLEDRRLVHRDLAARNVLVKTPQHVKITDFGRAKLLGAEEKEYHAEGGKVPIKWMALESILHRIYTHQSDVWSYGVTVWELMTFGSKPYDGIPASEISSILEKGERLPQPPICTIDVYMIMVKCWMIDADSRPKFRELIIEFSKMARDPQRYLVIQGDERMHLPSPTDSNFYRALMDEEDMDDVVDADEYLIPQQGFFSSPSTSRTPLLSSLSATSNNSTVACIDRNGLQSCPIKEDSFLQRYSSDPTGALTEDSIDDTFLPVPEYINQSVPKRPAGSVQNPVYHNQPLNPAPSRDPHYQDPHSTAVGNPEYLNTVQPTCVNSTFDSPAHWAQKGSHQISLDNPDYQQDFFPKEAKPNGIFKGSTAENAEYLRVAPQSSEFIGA

Compound: C=CC(=O)N1CC[C@H](N2C(=O)N(c3ccccc3)Cc3cnc(Nc4ccc(N5CCN(C)CC5)cc4)nc32)C1
- clearance [1]: 5.8 L/h/kg
- CL/F [2]: 12.2 L/h/kg
- AUC(0-inf) [3]: 0.857 µg·h/mL
- pIC50 [4]: 7.54
- Cmax [5]: 0.783 µg/mL
- Cmax [6]: 1.53 µg/mL
- AUC(0-inf) [7]: 2.31 µg·h/mL
- solubility thermodynamic at 24 h [8]: 0.976 mg/mL (≈ 1810 µM)
- bioavailability [9]: 54%
- pIC50 (NCI-H1975): 6.60

Compound: C=CC(=O)N1CC[C@H](N2C(=O)N(c3ccccc3)Cc3cnc(Nc4ccccc4)nc32)C1
- clearance [1]: 2.5 L/h/kg
- CL/F [2]: 5.7 L/h/kg
- AUC(0-inf) [3]: 2.03 µg·h/mL
- pIC50 [4]: 6.63
- Cmax [5]: 1.67 µg/mL
- Cmax [6]: 6.54 µg/mL
- AUC(0-inf) [7]: 4.52 µg·h/mL
- solubility thermodynamic at 24 h [8]: 0.0035 mg/mL (≈ 7.95 µM)
- bioavailability [9]: 44%
- pIC50 (NCI-H1975): 5.77

Compound: C=CC(=O)N1CC[C@H](N2C(=O)N(C3CCCC3)Cc3cnc(Nc4ccc(N5CCN(C)CC5)cc4OC)nc32)C1
- pIC50 [4]: 7.23
- solubility thermodynamic at 24 h [8]: 0.25 mg/mL (≈ 446 µM)
- pIC50 (NCI-H1975): 6.17

Compound: C=CC(=O)N1CC[C@H](N2C(=O)N(C3CCCCC3)Cc3cnc(Nc4ccc(N5CCN(C)CC5)cc4OC)nc32)C1
- pIC50 [4]: 7.37
- solubility thermodynamic at 24 h [8]: 0.763 mg/mL (≈ 1330 µM)
- pIC50 (NCI-H1975): 6.18

Compound: C=CC(=O)N1CC[C@H](N2C(=O)N(c3ccccc3)Cc3cnc(Nc4cccc(N5CCN(C)CC5)c4)nc32)C1
- clearance [1]: 6.8 L/h/kg
- CL/F [2]: 33.9 L/h/kg
- AUC(0-inf) [3]: 0.746 µg·h/mL
- pIC50 [4]: 7.01
- Cmax [5]: 0.291 µg/mL
- Cmax [6]: 1.82 µg/mL
- AUC(0-inf) [7]: 0.76 µg·h/mL
- solubility thermodynamic at 24 h [8]: 0.714 mg/mL (≈ 1330 µM)
- bioavailability [9]: 20%
- pIC50 (NCI-H1975): 6.28

Compound: C=CC(=O)N1CC[C@@H](N2C(=O)N(Cc3ccccc3)Cc3cnc(Nc4ccc(N5CCN(C)CC5)cc4OC)nc32)C1
- pIC50 [4]: 6.97
- solubility thermodynamic at 24 h [8]: 0.199 mg/mL (≈ 341 µM)
- pIC50 (NCI-H1975): 5.81

Compound: C=CC(=O)Nc1cccc(N2C(=O)N(Cc3ccccc3)Cc3cnc(Nc4ccc(N5CCN(C)CC5)cc4OC)nc32)c1.CS(=O)(=O)O
- clearance [1]: 3.2 L/h/kg
- AUC(0-inf) [3]: 1.57 µg·h/mL
- Cmax [6]: 4.37 µg/mL
- Therm solubility ([8]; buffer, pH 6.8, 24 h): 0.004 mg/mL

Compound: C=CC(=O)N1CC[C@H](N2C(=O)N(c3ccccc3)Cc3cnc(Nc4ccc(C5CCN(C)CC5)cc4)nc32)C1
- CL/F [2]: 20.1 L/h/kg
- pIC50 [4]: 7.79
- Cmax [5]: 0.359 µg/mL
- AUC(0-inf) [7]: 1.3 µg·h/mL
- solubility thermodynamic at 24 h [8]: 0.31 mg/mL (≈ 577 µM)
- pIC50 (NCI-H1975): 6.51

Compound: C=CC(=O)N1CC[C@H](N2C(=O)N(Cc3ccccc3)Cc3cnc(Nc4ccc(N5CCN(C)CC5)cc4OC)nc32)C1
- clearance [1]: 14.4 L/h/kg
- CL/F [2]: 62.6 L/h/kg
- AUC(0-inf) [3]: 0.359 µg·h/mL
- pIC50 [4]: 8.06
- Cmax [5]: 0.102 µg/mL
- Cmax [6]: 0.784 µg/mL
- AUC(0-inf) [7]: 0.418 µg·h/mL
- solubility thermodynamic at 24 h [8]: 0.107 mg/mL (≈ 184 µM)
- bioavailability [9]: 24%
- pIC50 (NCI-H1975): 6.55

Compound: C=CC(=O)N1CC[C@H](N2C(=O)N(c3ccccc3)Cc3cnc(Nc4ccc(N5CCN(C)CC5)c(F)c4)nc32)C1
- clearance [1]: 2.4 L/h/kg
- CL/F [2]: 7.3 L/h/kg
- AUC(0-inf) [3]: 2.12 µg·h/mL
- Cmax [5]: 0.964 µg/mL
- Cmax [6]: 3.26 µg/mL
- AUC(0-inf) [7]: 3.48 µg·h/mL
- solubility thermodynamic at 24 h [8]: 0.691 mg/mL (≈ 1240 µM)
- bioavailability [9]: 33%

Compound: C=CC(=O)N1CC[C@H](N2C(=O)N(C(C)C)Cc3cnc(Nc4ccc(N5CCN(C)CC5)cc4OC)nc32)C1
- pIC50 [4]: 6.06
- solubility thermodynamic at 24 h [8]: 2.49 mg/mL (≈ 4660 µM)
- pIC50 (NCI-H1975): 5.51

Compound: C=CC(=O)NCCN1C(=O)N(Cc2ccccc2)Cc2cnc(Nc3ccc(N4CCN(C)CC4)cc3OC)nc21
- pIC50 [4]: < 6.00
- solubility thermodynamic at 24 h [8]: 0.0967 mg/mL (≈ 174 µM)
- pIC50 (NCI-H1975): < 5.00

Compound: C=CC(=O)N1CC[C@H](N2C(=O)N(c3ccccc3)Cc3cnc(Nc4ccc(N5CCN(C)CC5)c(C(F)(F)F)c4)nc32)C1
- pIC50 [4]: 7.26
- solubility thermodynamic at 24 h [8]: 0.0609 mg/mL (≈ 100 µM)
- pIC50 (NCI-H1975): 6.71

Compound: C=CC(=O)N1CC[C@H](N2C(=O)N(C)Cc3cnc(Nc4ccc(N5CCN(C)CC5)cc4OC)nc32)C1
- pIC50 [4]: 6.28
- solubility thermodynamic at 24 h [8]: 1.25 mg/mL (≈ 2470 µM)
- pIC50 (NCI-H1975): 5.83

Compound: C=CC(=O)N1CCC(N2C(=O)N(Cc3ccccc3)Cc3cnc(Nc4ccc(N5CCN(C)CC5)cc4OC)nc32)CC1
- pIC50 [4]: 6.84
- solubility thermodynamic at 24 h [8]: 0.0093 mg/mL (≈ 15.6 µM)
- pIC50 (NCI-H1975): 6.26

Compound: C=CC(=O)N1CC[C@H](N2C(=O)N(c3ccccc3)Cc3cnc(Nc4ccc(N5CCN(C)CC5)cc4OC)nc32)C1
- clearance [1]: 5.2 L/h/kg
- CL/F [2]: 12 L/h/kg
- AUC(0-inf) [3]: 0.962 µg·h/mL
- pIC50 [4]: 7.82
- Cmax [5]: 0.613 µg/mL
- Cmax [6]: 1.79 µg/mL
- AUC(0-inf) [7]: 2.12 µg·h/mL
- solubility thermodynamic at 24 h [8]: 1.54 mg/mL (≈ 2700 µM)
- bioavailability [9]: 44%
- pIC50 (NCI-H1975): 6.95

Compound: C=CC(=O)N1CC[C@H](N2C(=O)N(c3ccccc3)Cc3cnc(Nc4ccc(N5CCN(C)CC5)c(Cl)c4)nc32)C1
- pIC50 [4]: 7.45
- solubility thermodynamic at 24 h [8]: 0.214 mg/mL (≈ 374 µM)
- pIC50 (NCI-H1975): 7.05

Compound: C=CC(=O)N1CCC[C@@H](N2C(=O)N(Cc3ccccc3)Cc3cnc(Nc4ccc(N5CCN(C)CC5)cc4OC)nc32)C1
- pIC50 [4]: 7.39
- solubility thermodynamic at 24 h [8]: 0.142 mg/mL (≈ 237 µM)
- pIC50 (NCI-H1975): 6.36

Compound: C=CC(=O)N1CC[C@H](N2C(=O)N(c3ccccc3)Cc3cnc(Nc4ccc(CCN5CCN(C)CC5)cc4)nc32)C1
- clearance [1]: 9.2 L/h/kg
- CL/F [2]: 22.9 L/h/kg
- AUC(0-inf) [3]: 0.561 µg·h/mL
- pIC50 [4]: 7.38
- Cmax [5]: 0.232 µg/mL
- Cmax [6]: 1.41 µg/mL
- AUC(0-inf) [7]: 1.13 µg·h/mL
- solubility thermodynamic at 24 h [8]: 4.35 mg/mL (≈ 7680 µM)
- bioavailability [9]: 40%
- pIC50 (NCI-H1975): 6.35

Compound: C=CC(=O)N1CC[C@H](N2C(=O)N(c3ccccc3)Cc3cnc(Nc4ccc(N5CCN(C)CC5)c(OC)c4)nc32)C1
- clearance [1]: 5.5 L/h/kg
- CL/F [2]: 28 L/h/kg
- AUC(0-inf) [3]: 0.949 µg·h/mL
- pIC50 [4]: 8.14
- Cmax [5]: 0.42 µg/mL
- Cmax [6]: 3.41 µg/mL
- AUC(0-inf) [7]: 0.948 µg·h/mL
- solubility thermodynamic at 24 h [8]: 0.256 mg/mL (≈ 450 µM)
- bioavailability [9]: 20%
- pIC50 (NCI-H1975): 7.19

Compound: C=CC(=O)N1CCC[C@H](N2C(=O)N(Cc3ccccc3)Cc3cnc(Nc4ccc(N5CCN(C)CC5)cc4OC)nc32)C1
- pIC50 [4]: 6.69
- solubility thermodynamic at 24 h [8]: 0.129 mg/mL (≈ 216 µM)
- pIC50 (NCI-H1975): 5.81

Compound: C=CC(=O)NC1CCC(N2C(=O)N(Cc3ccccc3)Cc3cnc(Nc4ccc(N5CCN(C)CC5)cc4OC)nc32)CC1 (centres undefined)
- pIC50 [4]: 6.15
- solubility thermodynamic at 24 h [8]: 0.0188 mg/mL (≈ 30.8 µM)
- pIC50 (NCI-H1975): 5.57
